# According to paper PMC5116011 (The Journal of antibiotics, 2016):
# Where two headings read alike, the source gives them in different places.
# Columns and labels:
# B. subtilis ATCC23857 = assay: MIC, microbroth dilution in Mueller-Hinton broth; type: cell-based; conditions: Bacillus subtilis, ATCC23857, read-out: MIC BS
# Summary of the method: (§1)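 CLSI broth microdilution in cation-adjusted Mueller-Hinton broth. Inocula were grown from MH agar colonies in MH broth, with a final inoculum of 10^5 CFU/ml. Test compound final range was 200–0.2 µg/ml, incubated 37°C for 18–20 h. MIC was the lowest concentration preventing visible growth. Runs were at least duplicate, and the mean MIC was reported.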
# S. aureus NRS 70 (MRSA) = assay: MIC, microbroth dilution in Mueller-Hinton broth; type: cell-based; conditions: Staphylococcus aureus, MRSA|NRS70, read-out: MIC MRSA
# Summary of the method: as §1
# [1] = test system: E. coli BW25113 ΔtolC derivative JW5503-1; assay: MIC, microbroth dilution in Mueller-Hinton broth; type: cell-based, Escherichia coli; conditions: for MIC: Escherichia coli
# S. pyogenes ATCC700294 = assay: MIC, microbroth dilution in Mueller-Hinton broth; type: cell-based; conditions: Streptococcus pyogenes, ATCC700294, read-out: MIC SPy
# Summary of the method: as §1
# B. anthracis sterne = assay: microbe, parasite or virus in culture; type: cell-based; conditions: Bacillus anthracis, read-out: MIC BA
# P. mirabilis ATCC 25933 = assay: MIC, microbroth dilution in Mueller-Hinton broth; type: cell-based; conditions: Proteus mirabilis, ATCC25933, read-out: MIC PM
# P. aeruginosa PA01 = assay: MIC, microbroth dilution in Mueller-Hinton broth; type: cell-based, Pseudomonas aeruginosa; conditions: for MIC PA MH+BP/CCCP: MH broth with 30 µg/ml 2,2′-bipyridyl and 50 µg/ml CCCP; for MIC PA +: with clavulanic acid (6µg/ml); for MIC: Pseudomonas aeruginosa
# P. vulgaris ATCC 33420 = assay: MIC, microbroth dilution in Mueller-Hinton broth; type: cell-based; conditions: Proteus vulgaris, ATCC33420, read-out: MIC PV
# S. pneumoniae R6 = assay: MIC, microbroth dilution in Mueller-Hinton broth; type: cell-based; conditions: Streptococcus pneumoniae, R6, read-out: MIC SP
# Summary of the method: as §1
# E. coli BW25113 = assay: MIC, microbroth dilution in Mueller-Hinton broth; type: cell-based, Escherichia coli; conditions: for MIC EC MH+BP/CCCP / MIC EC / MIC EC +: E. coli BW25113; for MIC EC MH+BP/CCCP: MH broth with 30 µg/ml 2,2′-bipyridyl and 50 µg/ml CCCP; for MIC EC +: with clavulanic acid (6µg/ml); for MIC: Escherichia coli
# [2] = test system: E. coli BW25113 ΔampC derivative JW4111-2; type: cell-based, Escherichia coli; conditions: for MIC: Escherichia coli, BW25113, read-out: MIC ECΔampC −
# [3] = test system: S. aureus -ATCC29213 (MSSA); assay: MIC, microbroth dilution in Mueller-Hinton broth; type: cell-based; conditions: Staphylococcus aureus, read-out: MIC MSSA
# Summary of the method: as §1
# E. faecalis ATCC33186 = assay: MIC, microbroth dilution in Mueller-Hinton broth; type: cell-based; conditions: Enterococcus faecalis, ATCC33186, read-out: MIC EF
# Summary of the method: as §1
# [4] = BW25113, read-out: MIC ECΔtolC MH
# [5] = BW25113, read-out: MIC ECΔtolC MH+BP
# [6] = BW25113, read-out: MIC EC, E. coli BW25113, Mueller-Hinton broth (Table 2)
Compound,MIC (B. subtilis ATCC23857) [µg/mL],MIC (S. aureus NRS 70 (MRSA)) [µg/mL],MIC ECΔtolC MH+BP/CCCP [1] [µg/mL],MIC ECΔtolC MH+CCCP [1] [µg/mL],MIC (S. pyogenes ATCC700294) [µg/mL],MIC (B. anthracis sterne) [µg/mL],MIC (P. mirabilis ATCC 25933) [µg/mL],MIC PA MH+BP/CCCP (P. aeruginosa PA01; P. aeruginosa PA01) [µg/mL],MIC PA + (P. aeruginosa PA01; P. aeruginosa PA01) [µg/mL],"MIC (P. aeruginosa PA01; PA01, read-out: MIC PA) [µg/mL]","MIC (P. aeruginosa PA01; PA01, read-out: MIC PA MH) [µg/mL]","MIC (P. aeruginosa PA01; PA01, read-out: MIC PA MH+BP) [µg/mL]","MIC (P. aeruginosa PA01; PA01, read-out: MIC PA MH+CCCP) [µg/mL]",MIC (P. vulgaris ATCC 33420) [µg/mL],MIC (S. pneumoniae R6) [µg/mL],MIC EC MH+BP/CCCP (E. coli BW25113) [µg/mL],MIC EC + (E. coli BW25113) [µg/mL],MIC ECΔampC + [2] [µg/mL],MIC [3] [µg/mL],MIC (E. faecalis ATCC33186) [µg/mL],further results
CC1(C)SC2C(NC(=O)C(NC(=O)C3=C(O)C(Cc4ccc(O)cc4)NC3=O)c3ccccc3)C(=O)N2C1C(=O)O (centres unmarked) [Compound 2918],3.13,50,0.78,0.78,1.56,6.25,6.25,6.25,6.25,50,50,25,6.25,6.25,0.39,6.25,12.5,6.25,0.78,25,"MIC ([1]; BW25113, read-out: MIC ECΔtolC): 6.25 µg/mL; MIC [1, 4]: 1.56 µg/mL; MIC [1, 5]: 1.56 µg/mL; MIC EC (E. coli BW25113; Mueller-Hinton broth (Table 2)): 6.25 µg/mL; MIC (E. coli BW25113; [6]): 6.25 to 12.5 µg/mL"
CC1(C)SC2C(NC(=O)C(NC(=O)C3=C(O)CN(c4ccccc4)C3=O)c3ccccc3)C(=O)N2C1C(=O)O (centres unmarked) [Compound 2919],1.56,50,1.56,3.13,0.78,3.13,50,12.5,12.5,50,50,50,25,25,< 0.2,25,50,6.25,0.78,25,"MIC ([1]; BW25113, read-out: MIC ECΔtolC): 3.13 µg/mL; MIC [1, 4]: 6.25 µg/mL; MIC [1, 5]: 3.13 µg/mL; MIC EC (E. coli BW25113; Mueller-Hinton broth (Table 2)): 12.5 µg/mL; MIC (E. coli BW25113; [6]): 6.25 to 12.5 µg/mL; MIC [2]: 12.5 µg/mL"
CC1(C)SC2C(NC(=O)C(NC(=O)C3=C(O)C(Cc4ccco4)NC3=O)c3ccccc3)C(=O)N2C1C(=O)O (centres unmarked) [Compound 3002],1.56,50,0.78,1.56,0.39,3.13,1.56,3.13,3.13,12.5,12.5,12.5,6.25,25,0.39,1.56,6.25,6.25,0.78,25,"MIC (P. aeruginosa PA01; PA01, read-out: MIC PA −): 12.5 µg/mL; MIC EC (E. coli BW25113; Mueller-Hinton broth (Table 2)): 6.25 µg/mL; MIC (E. coli BW25113; [6]): 6.25 to 12.5 µg/mL"
"CC1(C)S[C@@H]2[C@H](NC(=O)[C@H](N)c3ccccc3)C(=O)N2[C@H]1C(=O)O [ampicillin, reference compound]",< 0.2,50,0.39,1.56,< 0.2,< 0.2,3.13,–,100,> 200,> 200,> 200,> 200,100,< 0.2,0.78,1.56,1.56,< 0.2,3.13,"MIC PA (P. aeruginosa PA01; P. aeruginosa PA01, Mueller-Hinton broth (Table 2)): >200 µg/mL; MIC (P. aeruginosa PA01; PA01, read-out: MIC PA −): > 200 µg/mL; MIC (E. coli BW25113; [6]): 3.13 µg/mL"
"CCN1CCN(C(=O)N[C@@H](C(=O)N[C@@H]2C(=O)N3[C@@H]2SC(C)(C)[C@@H]3C(=O)O)c2ccccc2)C(=O)C1=O [piperacillin, reference compound]",0.39,25,–,–,< 0.2,0.39,0.19,3.13,3.13,–,–,–,3.13,1.56,< 0.2,0.78,3.13,1.56,< 0.2,3.13,"MIC ([1]; BW25113, read-out: MIC ECΔtolC): 1.56 µg/mL; MIC [1, 4]: 0.09 µg/mL; MIC [1, 5]: 0.09 µg/mL; MIC (E. coli BW25113; BW25113, read-out: MIC EC MH+BP): 1.56 µg/mL; MIC [2]: 1.56 µg/mL"
